TRPC6 act: mouse TRPC6 channel activation; Q61143; 310,000 tested, 0.13% active; B-score at 10 µM; HEK293-TRPC6 membrane potential dye fluorescence; active compounds read high;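 active means B-score of the integrated fluorescence ratio above library mean plus 3 SD, and starting fluorescence ratio within library mean plus 5 SD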;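 further: higher score means more depolarization so channel activation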
TRPC4 inh: TRPC4 (mouse) channel inhibition | B-score at 10 µM | 300,000 tested, 0.39% active | AID 2247 | HEK293 TRPC4beta/mu-opioid, DAMGO-evoked Fluo4 calcium flux; active compounds read low | Q9QUQ5;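 active means B-score over 3 SD under the library average, no early fluorescence shift, positive overall ratio signal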
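Test system – stable TRPC4beta/mu-opioid receptor HEK293 cells · Probe or stimulus – DAMGO, a submaximal dose followed by a maximal one · Dosing – one concentration per compound · Signal – Fluo4 calcium fluorescence by kinetic imaging, 5 s 1 Hz baseline · Evaluation – per-well B score of integrated baseline-normalized Fluo4 ratio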
TRPC6 inh: blocks the mouse TRPC6 cation channel; Q61143; HEK293-TRPC6, membrane potential dye, ACh-evoked depolarization; active compounds read low; B-score at 10 µM; 310,000 tested, 1.1% active;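 active means B-score under library mean minus 3 SD, initial fluorescence not abnormally high, positive integrated signal ratio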;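 further: B-score derived from integrated fluorescence ratio over the kinetic read; more negative B-score means stronger inhibition of depolarization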
TRPC4 agonist: activators of mouse TRPC4 channel; Q9QUQ5; HEK293 TRPC4beta/mu-opioid, Fluo4 calcium fluorescence; active compounds read high; B-score at 10 µM; 310,000 tested, 0.49% active; AID 2237;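 active means B-score above 5 SD of library B-scores, and initial fluorescence ratio not above library mean plus 5 SD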;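 further: positive B-score marks a calcium rise read as TRPC4 activation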
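Assay system: HEK293 stable line with TRPC4beta plus mu-opioid receptor; schedule: 45 min room-temperature Fluo4 loading, 110 s read; technique: kinetic Fluo4 calcium fluorescence; evaluation: integrated baseline-normalised fluorescence ratio, converted to per-well B score; controls: buffer (low) and maximal DAMGO (high)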
Platelet DG rel: platelet dense granule release activity; inhibition, %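 (compounds screened at 7.5 µM in platelet-rich plasma)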; human platelet-rich plasma, SFLLRN dense granule ATP release, luminescence; AID 1663; 300,000 tested, 0.22% active;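 active means mean replicate score, as percent of positive control, at or above 50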
TRPC4 PAM: allosterically enhances the mouse TRPC4 cation channel. HEK293 TRPC4beta/mu-opioid, DAMGO EC20, Fluo-4 Ca2+ flux; active compounds read high. B-score at 10 µM. 310,000 tested, 0.42% active;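 active means B-score of calcium response area above 5 SD of library B-scores, with initial fluorescence ratio within 5 SD of library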;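 further: B-score of integrated fluorescence ratio over time as area under calcium response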
Starred values were filed as active, the others as inactive; i = inactive. Shown are actives, neighbours in structure and some others; about 2.5% of the full set was active somewhere.

SMILES	TRPC6 act	TRPC4 inh	TRPC6 inh	TRPC4 agonist	Platelet DG rel	TRPC4 PAM
CCOC(=O)C1=NN(c2ccc(Cl)cc2)C(=O)C1	i	i	i	i	4	i
CCOC(=O)C1(CCOc2ccccc2)CCN(Cc2cccc(-n3cccn3)c2)CC1	i	i	i	98*	-1	i
Cc1cc(CNC(=S)Nc2cccc(Cl)c2Cl)nn1C	i	i	i	i	10	i
CN(C)S(=O)(=O)N1CCN(c2ccccc2Cl)CC1	i	i	i	i	-10	i
Clc1cc(Cl)cc(C2=NC(Cc3ccccc3)CO2)c1 (configuration not stated)	i	i	i	132*	-5	i
CSc1ccc(S(=O)(=O)NCC(=O)OCC(=O)N(C)Cc2ccccc2)cc1[N+](=O)[O-]	i	i	i	i	1	17*
COc1ccc(-c2nc(CSCC(=O)NC3CCN(Cc4ccccc4)CC3)c(C)o2)cc1OC	i	i	i	116*	-8	i
COCCn1c(SCC(=O)N2CCc3ccccc3C2)nc2ccccc2c1=O	i	-5*	i	i	0	i
CCC(C)(C)NC(=O)c1ccc2c(c1)N(CC(=O)NC1CCCC1)C(=O)C(C)(C)O2	i	i	i	i	-6	i
CCOC(=O)C1(Cc2ccccc2)CCN(CC2CC=CCC2)CC1 (configuration not stated)	i	-6*	i	i	0	i
O=C(COC(=O)c1cc2c(s1)CCCCC2)NC1CCS(=O)(=O)C1 (configuration not stated)	i	i	i	i	6	88*
COc1cc(CN2CCCC(C(=O)Nc3ccccc3Oc3cccnc3)C2)ccc1F (configuration not stated)	i	i	i	i	-6	i
Cc1ccc(-n2cc(CNCCc3cscn3)c(-c3ccc(F)cc3)n2)cc1	i	i	i	130*	3	i
COc1ccc(CNCc2cc(C)c(OC)cc2C)c(OC)c1	i	-5*	i	i	-3	i
CCCS(=O)(=O)c1c(S(=O)(=O)CCC)c2ccc(C(N)=O)cn2c1C(=O)c1ccc(OC)cc1	i	i	i	i	5	20*
COc1ccccc1N1CCN(C2CCCN(C(=O)c3oc(C)cc3C)C2)CC1 (configuration not stated)	i	i	i	54*	-4	i
O=C(CCl)Nc1ccccc1C(=O)Nc1ccc2c(c1)OCO2	i	i	i	i	55*	i
CC(C)(C)C(=O)NC(=S)Nc1ccc(Cc2ccncc2)cc1	i	i	i	i	-4	i
O=C(NCc1ccccc1Cl)c1ccc(CS(=O)Cc2ccc(Cl)cc2)o1 (configuration not stated)	i	i	i	i	1	i
O=C(COc1ccccc1[N+](=O)[O-])OCCCOC(=O)COc1ccccc1[N+](=O)[O-]	i	i	i	i	-8	i
CC(C)NC(=O)NC(=O)CN1C(=O)NC(Cc2c[nH]c3ccccc23)C1=O (configuration not stated)	i	i	i	i	4	i
CCOC(=O)c1nnn(CC(=O)N2N=C(c3ccc(Cl)cc3)CC2c2ccccc2)c1C(=O)OCC (configuration not stated)	i	i	i	i	2	i
O=C(CN1CCN(c2cccc(Cl)c2)CC1)c1ccc(O)cc1O	i	i	i	i	14	i
COc1ccc(OC)c(NC(=O)c2cccc(N3C(=O)C4C5CCC(C5)C4C3=O)c2)c1 (configuration not stated)	i	i	i	i	-21	i
CCCCN(CC)CCCNC(=O)Cn1nc(Cc2ccncc2)c2ccccc2c1=O	i	i	i	133*	1	i
SMILES	TRPC6 act	TRPC4 inh	TRPC6 inh	TRPC4 agonist	Platelet DG rel	TRPC4 PAM
CCN(CC)c1ccc2c(C)c(Cl)c(=O)oc2c1	i	i	i	i	-2	i
Brc1ccc2[nH]c3c(NCc4ccccn4)ncnc3c2c1	i	i	i	61*	-28	i
Cc1ccccc1CC(=O)NC1CCCc2ccccc21 (configuration not stated)	i	i	i	i	-4	i
COc1ccc2oc(C(=O)OCC(=O)N3CCCC3=O)c(C)c2c1	i	i	i	i	10	i
O=C(CCC(=O)N1CCCC1)N1CCCC1	i	i	i	i	1	i
Cc1ccccc1C(=O)NNC(=O)C1CC(=O)N(Cc2ccccc2)C1 (configuration not stated)	i	i	i	i	18	i
Cc1ccc(S(=O)(=O)NC(=O)c2ccc(-c3ccc(C)c4ccccc34)o2)cc1	i	i	i	i	10	i
CCN(CC)CCn1c(NCc2ccco2)nc2ccccc21	i	i	i	i	4	i
O=C(CCSc1nc(-c2ccco2)cc(C(F)(F)F)n1)N1CCN(c2ccccn2)CC1	i	i	-6.3*	i	2	i
O=S1(=O)N(Cc2ccccc2F)CCCN1Cc1c(F)cccc1Cl	i	i	i	i	-7	i
O=C(Cc1ccccc1)Nc1ccccc1Sc1ccccc1	i	-6*	i	i	5	i
COc1cc(/C=C2\C(=N)N3N=C(S(=O)(=O)CC(C)C)SC3=NC2=O)ccc1OC(=O)c1ccco1	i	i	i	i	-7	i
COc1cc(C(C)=O)ccc1OCC(O)CN1CCN(c2c(C)cccc2C)CC1 (configuration not stated)	i	i	i	48*	15	i
O=C(Cn1nc(-c2ccccc2)ccc1=O)NCCN1CCN(Cc2ccccc2)CC1	i	i	i	i	6	19*
CCN1CCN(C(=O)c2ccc3c(c2)c(C)c(C)n3Cc2ccccc2)CC1	i	i	i	i	1	i
CCN(CC)CC(=O)N1c2ccccc2Sc2ccccc21	i	i	i	i	3	i
COC(=O)c1scc(C)c1NS(=O)(=O)c1ccc(NC(C)=O)cc1	i	i	i	i	-1	i
CC(C)CCn1c(Sc2nc3ccccc3o2)nc2c1c(=O)[nH]c(=O)n2C	i	i	i	i	12	17*
Cc1ccccc1OCC(=O)NNC(=S)NC(=O)c1ccco1	i	i	i	88*	-3	i
